{
  "source": "paper PMC7679043",
  "about": "(Molecular imaging and biology, 2020)",
  "key": {"S1PR1 [1]": {"tested_on": "S1PR1", "settings": "read-out: IC50, nM S1PR1; binding affinity reported previously; cited from earlier work"}, "S1PR2-5": {"tested_on": "S1PR2-5", "settings": "read-out: IC50, nM S1PR2-5; binding affinity reported previously; cited from earlier work"}, "[2]": {"test": "HPLC radiometabolite analysis of rat plasma and brain", "assay_type": "in vivo", "settings": "for level of the lipophilic radiometabolite / level of the polar radiometabolite / percentage of the parent compound: rat plasma", "method_in_brief": "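Adult male Sprague Dawley rats were given ~37 MBq tracer i.v. At set times post-injection they were killed by terminal exsanguination under surgical-plane anesthesia. Heparinized left-ventricle blood was spun to plasma, solvent-deproteinated and re-centrifuged. Whole brain was homogenized in cold PBS, then solvent-extracted, deproteinated and centrifuged. Supernatants ran on C18 HPLC with acetonitrile/0.1 M ammonium formate pH 4.5 (70/30) at 0.76 mL/min. Radioactive peaks were expressed as percentages.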"}, "S1PR1 [3]": {"target": "S1PR1 (Rattus norvegicus, UniProt P48303)", "sequence (P48303 whole entry)": "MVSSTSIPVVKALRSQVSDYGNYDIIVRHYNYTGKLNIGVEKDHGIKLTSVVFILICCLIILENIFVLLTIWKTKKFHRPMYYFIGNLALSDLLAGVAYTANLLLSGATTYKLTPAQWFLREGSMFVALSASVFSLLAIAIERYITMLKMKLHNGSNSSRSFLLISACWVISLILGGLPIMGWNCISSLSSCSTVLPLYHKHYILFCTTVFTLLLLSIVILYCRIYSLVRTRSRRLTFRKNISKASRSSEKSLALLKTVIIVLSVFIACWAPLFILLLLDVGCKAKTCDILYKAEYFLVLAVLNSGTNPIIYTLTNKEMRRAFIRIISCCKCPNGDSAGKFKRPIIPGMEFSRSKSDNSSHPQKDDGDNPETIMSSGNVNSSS", "assay_type": "in vivo", "settings": "for Average uptake: 10–60 min post injection; for 2TCM VT: image-derived input function", "method_in_brief": "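EAE and sham rats (n=3–4 per group per tracer) were held under 1.5–2% isoflurane/oxygen, centered on T13. After CT, each received a 15–22 MBq i.v. bolus, followed by 60-min dynamic list-mode PET. Lumbar spinal cord and bilateral carotid ROIs on co-registered PET/CT gave %ID/g TACs. Mean 10–60 min uptake and 2TCM VT (carotid image-derived input) were compared by two-tailed t-test (P<0.05).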"}, "[4]": {"settings": "rat brain homogenate, 5 min p.i."}, "[5]": {"settings": "rat brain homogenate, 15 min p.i."}, "[6]": {"settings": "rat brain homogenate, 40 min p.i."}, "[7]": {"settings": "rat brain homogenate, 60 min p.i."}},
  "note": "Entries after “also recorded” stand apart in the source; their conditions may differ. Like-named read-outs stand apart in the source and are kept apart here.",
  "data": [
    {"smiles": "OCCOCc1ccc(-c2noc(-c3ccc(OCCF)c(C(F)(F)F)c3)n2)cc1", "note": "[TZ4877]", "values": [
      {"measurement": "IC50", "setting": "S1PR1 [1]", "value": "14.01 ± 0.04", "unit": "nM"},
      {"measurement": "IC50", "setting": "S1PR2-5", "value": "> 1000", "unit": "nM"}
    ]},
    {"smiles": "OCCOCc1ccc(-c2noc(-c3ccc(OCC[18F])c(C(F)(F)F)c3)n2)cc1", "note": "[TZ4877]", "values": [
      {"measurement": "hydrophilic radiometabolite", "setting": "[2]; [4]", "value": 6, "unit": "%"},
      {"measurement": "parent tracer percentage", "setting": "[2]; [4]", "value": 78, "unit": "%"},
      {"measurement": "hydrophilic radiometabolite", "setting": "[2]; [5]", "value": 2, "unit": "%"},
      {"measurement": "parent tracer percentage", "setting": "[2]; [5]", "value": 89, "unit": "%"},
      {"measurement": "hydrophilic radiometabolite", "setting": "[2]; [6]", "value": 10, "unit": "%"},
      {"measurement": "parent tracer percentage", "setting": "[2]; [6]", "value": 65, "unit": "%"},
      {"measurement": "hydrophilic radiometabolite", "setting": "[2]; [7]", "value": 14, "unit": "%"},
      {"measurement": "parent tracer percentage", "setting": "[2]; [7]", "value": 68, "unit": "%"},
      {"measurement": "lipophilic radiometabolite in brain", "setting": "[2]; rat brain homogenate, listed as 18F-TZ4877", "value": "No lipophilic radioactive peak was detected; also recorded: not detected"},
      {"measurement": "level of the lipophilic radiometabolite", "setting": "[2]; 5 min p.i.", "value": 14, "unit": "%"},
      {"measurement": "level of the polar radiometabolite", "setting": "[2]; 5 min p.i.", "value": 7, "unit": "%"},
      {"measurement": "percentage of the parent compound", "setting": "[2]; 5 min p.i.", "value": 75, "unit": "%"},
      {"measurement": "level of the lipophilic radiometabolite", "setting": "[2]; 15 min p.i.", "value": 21, "unit": "%"},
      {"measurement": "level of the polar radiometabolite", "setting": "[2]; 15 min p.i.", "value": 6, "unit": "%"},
      {"measurement": "percentage of the parent compound", "setting": "[2]; 15 min p.i.", "value": 68, "unit": "%"},
      {"measurement": "level of the lipophilic radiometabolite", "setting": "[2]; 40 min p.i.", "value": 26, "unit": "%"},
      {"measurement": "level of the polar radiometabolite", "setting": "[2]; 40 min p.i.", "value": 5, "unit": "%"},
      {"measurement": "percentage of the parent compound", "setting": "[2]; 40 min p.i.", "value": 66, "unit": "%"},
      {"measurement": "level of the lipophilic radiometabolite", "setting": "[2]; 60 min p.i.", "value": 41, "unit": "%"},
      {"measurement": "level of the polar radiometabolite", "setting": "[2]; 60 min p.i.", "value": 5, "unit": "%"},
      {"measurement": "percentage of the parent compound", "setting": "[2]; 60 min p.i.", "value": 51, "unit": "%"},
      {"measurement": "Average uptake", "setting": "S1PR1 [3]; EAE rat lumbar spinal cord", "value": "1.42 ± 0.14", "unit": "%ID/g"},
      {"measurement": "2TCM VT", "setting": "S1PR1 [3]; EAE rat lumbar spinal cord", "value": "2.18 ± 0.20", "unit": "mL/cc"},
      {"measurement": "2TCM VT Increase, %", "setting": "S1PR1 [3]; EAE vs sham", "value": 21.11, "unit": "%"},
      {"measurement": "Average uptake Increase, %", "setting": "S1PR1 [3]; EAE vs sham rat lumbar spinal cord, listed as 18F-TZ4877", "value": 29.09, "unit": "%"},
      {"measurement": "bone uptake/defluorination", "setting": "S1PR1 [3]; PET images without CT co-registration, rat", "value": "no obvious bone uptake/defluorination"},
      {"measurement": "initial tracer uptake at 20 min", "setting": "S1PR1 [3]; rat spinal cord, 20 min", "value": "~ 1.5 %ID/g"},
      {"measurement": "tracer uptake / retention at 60 min", "setting": "S1PR1 [3]; rat spinal cord, 60 min", "value": "> 1.0", "unit": "%ID/g"},
      {"measurement": "Average uptake", "setting": "S1PR1 [3]; sham rat lumbar spinal cord, listed as 18F-TZ4877", "value": "1.10 ± 0.06", "unit": "%ID/g"},
      {"measurement": "2TCM VT", "setting": "S1PR1 [3]; sham rat lumbar spinal cord", "value": "1.80 ± 0.20", "unit": "mL/cc"}
    ]}
  ]
}
